Data reported in ChEMBL document CHEMBL2203231, “Nitric oxide donor doxorubicins accumulate into Doxorubicin-resistant human colon cancer cells inducing cytotoxicity” (ACS Med Chem Lett, 2011).
Each block holds one compound with its values, some of them ahead of it. Active and inactive are the calls of the source. The calls are words filed in the database; no cut-off is given here.

Tests used:
[1] = target: T1, ATP-binding cassette sub-family C member 3 (Homo sapiens, UniProt O15438); assay: Inhibition of MRP3 in doxorubicin-resistant human HT-29 cells assessed as nitration of tyrosine residues at 5 uM after 24 hrs by Western blot analysis; format: cell-based; conditions: ht-29, 24 h
T1 sequence (O15438 whole entry): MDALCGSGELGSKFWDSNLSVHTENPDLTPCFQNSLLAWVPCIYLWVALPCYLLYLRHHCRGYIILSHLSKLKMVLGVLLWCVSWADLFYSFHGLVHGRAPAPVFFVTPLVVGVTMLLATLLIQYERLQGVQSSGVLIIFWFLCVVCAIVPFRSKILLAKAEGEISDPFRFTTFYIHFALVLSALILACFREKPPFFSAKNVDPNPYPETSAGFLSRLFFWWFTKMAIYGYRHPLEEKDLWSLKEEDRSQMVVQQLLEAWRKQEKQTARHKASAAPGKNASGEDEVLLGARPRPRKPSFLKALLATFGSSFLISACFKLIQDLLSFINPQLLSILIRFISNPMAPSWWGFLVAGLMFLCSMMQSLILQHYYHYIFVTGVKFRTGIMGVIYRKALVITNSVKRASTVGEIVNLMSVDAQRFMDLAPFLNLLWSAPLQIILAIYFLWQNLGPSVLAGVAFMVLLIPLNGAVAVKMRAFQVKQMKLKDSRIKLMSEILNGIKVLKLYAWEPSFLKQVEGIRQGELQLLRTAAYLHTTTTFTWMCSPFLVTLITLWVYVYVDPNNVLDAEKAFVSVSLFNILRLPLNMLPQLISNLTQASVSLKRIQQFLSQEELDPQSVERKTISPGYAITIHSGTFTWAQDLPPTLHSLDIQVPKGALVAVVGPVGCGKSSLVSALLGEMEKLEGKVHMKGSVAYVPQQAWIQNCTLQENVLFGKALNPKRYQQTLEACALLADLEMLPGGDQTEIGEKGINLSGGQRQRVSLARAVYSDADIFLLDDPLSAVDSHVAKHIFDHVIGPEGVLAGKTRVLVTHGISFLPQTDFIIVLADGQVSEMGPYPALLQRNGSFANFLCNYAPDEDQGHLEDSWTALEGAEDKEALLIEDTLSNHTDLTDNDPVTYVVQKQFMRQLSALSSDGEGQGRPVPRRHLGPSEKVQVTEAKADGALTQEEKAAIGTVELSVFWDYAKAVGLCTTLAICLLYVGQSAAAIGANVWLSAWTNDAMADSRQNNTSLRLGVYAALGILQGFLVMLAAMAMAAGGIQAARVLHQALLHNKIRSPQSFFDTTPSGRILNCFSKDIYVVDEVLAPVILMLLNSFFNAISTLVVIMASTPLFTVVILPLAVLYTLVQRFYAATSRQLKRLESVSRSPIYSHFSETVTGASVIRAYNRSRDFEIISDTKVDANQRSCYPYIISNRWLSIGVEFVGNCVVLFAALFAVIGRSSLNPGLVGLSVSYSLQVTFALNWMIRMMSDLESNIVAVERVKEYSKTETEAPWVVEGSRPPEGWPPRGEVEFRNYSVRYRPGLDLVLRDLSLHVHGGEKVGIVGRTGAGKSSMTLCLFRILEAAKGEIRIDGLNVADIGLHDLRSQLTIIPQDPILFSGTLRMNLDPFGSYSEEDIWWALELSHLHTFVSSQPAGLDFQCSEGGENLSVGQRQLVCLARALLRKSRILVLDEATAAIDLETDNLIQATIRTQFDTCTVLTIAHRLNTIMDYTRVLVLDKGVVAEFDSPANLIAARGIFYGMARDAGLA
Procedure, shortened: (§1)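 HT29-dx cells were treated for 24 h with 5 μM compound and lysed. Whole lysate was immunoprecipitated with a polyclonal anti-nitrotyrosine antibody, then Western blotted with anti-P-gp or anti-MRP3 antibody. Total transporter levels were checked before immunoprecipitation, with GAPDH as loading control. Representative of three experiments.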

HT-29 [2] = assay: Induction of nitrite production in doxorubicin-resistant human HT-29 cells at 5 uM after 1 to 24 hrs by Griess method; format: functional, cell-based
Procedure, shortened: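 In a time-course run, HT29-dx cells were exposed to 5 μM compound. Nitrite in the medium was measured by the Griess reaction at times between 1 and 24 h.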

[3] = target: T1, ATP-binding cassette sub-family C member 3; assay: Inhibition of MRP3-mediated drug resistance in doxorubicin-resistant human HT-29 cells assessed as increase in drug accumulation at 5 uM after 1 to 24 hrs by spectrofluorometric analysis; format: cell-based; conditions: ht-29, 5 µM
Procedure, shortened: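 Time course in HT29-dx cells with 5 μM drug over 1–24 h. Intracellular content was read by spectrofluorimetry of cell lysates.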

[4] = target: T1, ATP-binding cassette sub-family C member 3; assay: Inhibition of MRP3-mediated drug resistance in doxorubicin-resistant human HT-29 cells assessed as increase in drug accumulation at 25 uM after 24 hrs by spectrofluorometric analysis; format: cell-based; conditions: ht-29, 24 h
Procedure, shortened: (§2)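 HT29-dx cells in RPMI 1640 were incubated for 24 h with 0.5, 1, 2.5, 5 or 25 μM drug, then lysed. Intracellular drug was measured spectrofluorimetrically (excitation 475 nm, emission 553 nm). Data are means ± SD (n = 3) versus untreated cells.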

[5] = target: T1, ATP-binding cassette sub-family C member 3; assay: Inhibition of MRP3-mediated drug resistance in doxorubicin-resistant human HT-29 cells assessed as increase in drug accumulation at 0.5 to 5 uM after 24 hrs by spectrofluorometric analysis; format: cell-based; conditions: ht-29, 24 h; procedure, shortened: as §2
HT-29 [6] = assay: Inhibition of P-gp in doxorubicin-resistant human HT-29 cells assessed as nitration of tyrosine residues at 5 uM after 24 hrs by Western blot analysis; format: cell-based; procedure, shortened: as §1
HT-29 [7] = assay: Induction of nitrite production in doxorubicin-resistant human HT-29 cells at 5 uM by Griess method; format: functional, cell-based; conditions: TDE = time-dependent effect
Procedure, shortened: (§3)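 HT29-dx cells were incubated for 24 h with 5 μM compound, alone or with 100 μM PTIO or 10 μL/mL packed red blood cells as NO scavengers. Readouts were intracellular drug content, extracellular LDH activity and nitrite in the culture supernatant. Measured in duplicate, n = 3.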

HT-29 [8] = assay: Induction of nitrite production in doxorubicin-resistant human HT-29 cells after 24 hrs by Griess method; format: functional, cell-based
Procedure, shortened: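 HT29-dx cell monolayers were incubated for 24 h with 0.5, 1, 2.5, 5 or 25 μM compound. Nitrite in the culture medium was quantified by the Griess reaction. Data are means ± SD (n = 3) versus untreated cells.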

[9] = target: T1, ATP-binding cassette sub-family C member 3; assay: Inhibition of MRP3-mediated drug resistance in doxorubicin-resistant human HT-29 cells assessed as increase in extracellular LDH level at 5 uM after 24 hrs by spectrofluorometric analysis in presence of nitric oxide scavenger PTIO and RBCs; format: cell-based; conditions: ht-29, 24 h; procedure, shortened: as §3
[10] = target: T1, ATP-binding cassette sub-family C member 3; assay: Inhibition of MRP3-mediated drug resistance in doxorubicin-resistant human HT-29 cells assessed as increase in extracellular LDH level at 5 uM after 24 hrs by spectrofluorometric analysis; format: cell-based; conditions: ht-29, 24 h; procedure, shortened: as §3
[11] = target: T1, ATP-binding cassette sub-family C member 3; assay: Inhibition of MRP3-mediated drug resistance in doxorubicin-resistant human HT-29 cells assessed as increase in doxorubicin accumulation at 5 uM by spectrofluorometric analysis; format: cell-based; conditions: ht-29, 5 µM, TDE = time-dependent effect
[12] = target: T1, ATP-binding cassette sub-family C member 3; assay: Inhibition of MRP3-mediated drug resistance in doxorubicin-resistant human HT-29 cells assessed as increase in doxorubicin accumulation at 5 uM after 24 hrs by spectrofluorometric analysis in presence of nitric oxide scavenger PTIO and RBCs; format: cell-based; conditions: ht-29, 24 h; procedure, shortened: as §3
[13] = target: T1, ATP-binding cassette sub-family C member 3; assay: Inhibition of MRP3-mediated drug resistance in doxorubicin-resistant human HT-29 cells assessed as increase in doxorubicin accumulation after 24 hrs by spectrofluorometric analysis; format: cell-based; conditions: ht-29, 24 h
[14] = target: ATP-dependent translocase ABCB1 (Homo sapiens, UniProt P08183); assay: Inhibition of P-gp in doxorubicin-resistant human HT-29 cells at 5 umol/L incubated for 24 hrs followed by compound wash out measured after 20 mins by Rhodamine 123 staining-based flow cytometry; format: cell-based; conditions: ht-29, 24 h, 5 µM
ATP-dependent translocase ABCB1, sequence (P08183 whole entry): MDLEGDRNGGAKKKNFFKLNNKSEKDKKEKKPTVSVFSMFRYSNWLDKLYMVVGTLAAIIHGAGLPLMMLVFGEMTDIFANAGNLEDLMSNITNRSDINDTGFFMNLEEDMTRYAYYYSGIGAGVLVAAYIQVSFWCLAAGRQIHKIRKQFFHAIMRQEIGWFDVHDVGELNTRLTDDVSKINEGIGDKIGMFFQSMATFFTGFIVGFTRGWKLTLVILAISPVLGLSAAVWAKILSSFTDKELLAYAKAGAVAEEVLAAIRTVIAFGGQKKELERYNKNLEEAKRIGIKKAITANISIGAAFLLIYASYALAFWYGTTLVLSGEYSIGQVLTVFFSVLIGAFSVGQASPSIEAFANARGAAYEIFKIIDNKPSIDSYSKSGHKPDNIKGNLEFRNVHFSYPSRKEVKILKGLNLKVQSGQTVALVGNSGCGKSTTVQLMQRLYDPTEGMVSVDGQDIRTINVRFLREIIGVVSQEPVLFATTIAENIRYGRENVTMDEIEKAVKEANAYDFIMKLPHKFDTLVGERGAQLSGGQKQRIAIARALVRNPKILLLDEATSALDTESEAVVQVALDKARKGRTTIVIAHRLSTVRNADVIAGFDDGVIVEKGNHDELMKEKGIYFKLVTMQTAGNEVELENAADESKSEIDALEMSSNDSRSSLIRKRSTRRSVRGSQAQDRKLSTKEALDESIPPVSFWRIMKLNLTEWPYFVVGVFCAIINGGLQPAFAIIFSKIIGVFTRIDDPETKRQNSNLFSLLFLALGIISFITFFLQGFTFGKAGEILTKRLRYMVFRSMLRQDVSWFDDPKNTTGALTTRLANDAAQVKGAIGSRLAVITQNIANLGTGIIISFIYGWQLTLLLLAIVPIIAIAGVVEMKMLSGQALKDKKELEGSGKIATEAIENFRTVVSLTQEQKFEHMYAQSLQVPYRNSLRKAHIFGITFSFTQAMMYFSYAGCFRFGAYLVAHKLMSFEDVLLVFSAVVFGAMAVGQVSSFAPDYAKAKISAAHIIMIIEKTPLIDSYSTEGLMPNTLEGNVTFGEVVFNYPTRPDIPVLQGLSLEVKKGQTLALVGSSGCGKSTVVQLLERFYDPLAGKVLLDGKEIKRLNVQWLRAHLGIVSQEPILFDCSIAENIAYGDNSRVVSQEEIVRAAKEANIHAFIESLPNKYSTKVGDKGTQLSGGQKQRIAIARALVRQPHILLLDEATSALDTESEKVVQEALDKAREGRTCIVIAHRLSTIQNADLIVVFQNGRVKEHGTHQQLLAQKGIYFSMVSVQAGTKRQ

[15] = target: T1, ATP-binding cassette sub-family C member 3; assay: Inhibition of MRP3-mediated drug resistance in doxorubicin-resistant human HT-29 cells assessed as increase in doxorubicin accumulation at 5 umol/L co-administered with doxorubicin after 24 hrs by spectrofluorometric analysis; format: cell-based; conditions: ht-29, 24 h, 5 µM
[16] = target: T1, ATP-binding cassette sub-family C member 3; assay: Inhibition of MRP3-mediated drug resistance in doxorubicin-resistant human HT-29 cells assessed as increase in doxorubicin accumulation at 5 umol/L incubated for 24 hrs followed by compound wash out measured 24 hrs post doxorubicin administration by spectrofluorometric analysis; format: cell-based; conditions: ht-29, 24 h, 5 µM

SMILES: COc1cccc2c1C(=O)c1c(O)c3c(c(O)c1C2=O)C[C@@](O)(C(=O)CO)C[C@@H]3O[C@H]1C[C@H](N)[C@H](O)[C@H](C)O1 [DOXORUBICIN]
inhibition (INH) [1]: Not Active | Activity (HT-29 [2]): inactive | inhibition (INH) [3]: Not Active | inhibition (INH) [4]: Active | inhibition (INH) [5]: Not Active

SMILES: COc1cccc2c1C(=O)c1c(O)c3c(c(O)c1C2=O)C[C@@](O)(C(=O)COC(=O)CCOc1no[n+]([O-])c1S(=O)(=O)c1ccccc1)C[C@@H]3O[C@H]1C[C@H](N)[C@H](O)[C@H](C)O1.Cl
inhibition (HT-29 [6]): inactive | inhibition (INH) [1]: Active | Activity (HT-29 [7]): tde | Activity (HT-29 [8]): Dose-dependent effect | inhibition (INH) [9]: Not Active | inhibition (INH) [10]: Active | inhibition (INH) [11]: tde | inhibition (INH) [12]: Not Active | inhibition (INH) [13]: Dose-dependent effect

SMILES: O=C(O)CCOc1no[n+]([O-])c1S(=O)(=O)c1ccccc1
inhibition (INH) [14]: Not Active | inhibition (INH) [10]: Not Active | inhibition (INH) [15]: Active | inhibition (INH) [16]: Active

SMILES: COC(=O)CCOc1no[n+]([O-])c1S(=O)(=O)c1ccccc1
inhibition (INH) [14]: Not Active | inhibition (INH) [10]: Not Active | inhibition (INH) [15]: Active | inhibition (INH) [16]: Active

Continued, in another order:

inhibition (INH) [1]: Active | inhibition (INH) [9]: Not Active | inhibition (INH) [10]: Active | inhibition (INH) [11]: tde | inhibition (INH) [12]: Not Active | inhibition (INH) [13]: Dose-dependent effect
SMILES: COc1cccc2c1C(=O)c1c(O)c3c(c(O)c1C2=O)C[C@@](O)(C(=O)COC(=O)c1ccc(CC(CO[N+](=O)[O-])O[N+](=O)[O-])cc1)C[C@@H]3O[C@H]1C[C@H](N)[C@H](O)[C@H](C)O1.Cl (stereo partly drawn)
inhibition (HT-29 [6]): inactive | Activity (HT-29 [7]): tde | Activity (HT-29 [8]): Dose-dependent effect

inhibition (INH) [10]: Not Active
SMILES: O=C(O)c1ccc(CC(CO[N+](=O)[O-])O[N+](=O)[O-])cc1 (stereo not drawn)

inhibition (INH) [10]: Not Active
SMILES: COC(=O)c1ccc(CC(CO[N+](=O)[O-])O[N+](=O)[O-])cc1 (stereo not drawn)
